ChEMBL document CHEMBL3808334, “Synthesis and in vitro evaluation of novel triazine analogues as anticancer agents and their interaction studies with bovine serum albumin” (Eur J Med Chem, 2016)

What was measured:
Assay type in all cases: functional
U-251 [1] = assay: Growth inhibition of human U251 cells assessed as cell growth at 10^-8 M incubated for 48 hrs by sulforhodamine B assay; details: U-251, 48 h, read-out: Activity
CCRF-CEM = assay: Growth inhibition of human CCRF-CEM cells assessed as cell growth at 10^-5 M incubated for 48 hrs by sulforhodamine B assay; details: read-out: Activity
Outline: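 Leukemia line in the five-dose format: five concentrations from 10-fold or ½-log serial dilutions. Plated at 5,000–40,000 cells per well, preincubated 24 h, then compound added for 48 h at 37 °C, 5% CO₂. Sulforhodamine B absorbance read at 515 nm. Growth is computed against time-zero (Tz) and control (C) readings; GI₅₀ is where [(Ti−Tz)/(C−Tz)]×100 = 50.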

[2] = Growth inhibition of human COLO205 cells incubated for 48 hrs by sulforhodamine B assay; details: COLO 205, 48 h
Outline: (§1)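 Cells seeded at 5,000–40,000/well according to doubling time and preincubated 24 h at 37 °C, 5% CO2. Time-zero plates were TCA-fixed. DMSO concentrate was diluted in medium with 50 µg/ml gentamicin to give five concentrations (10-fold or ½ log steps), then exposed 48 h. Cells were TCA-fixed, stained with 0.4% SRB and read at 515 nm. Percent growth was taken against time-zero and control; GI50, TGI and LC50 derived.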

[3] = Growth inhibition of human SW620 cells assessed as cell growth at 10^-5 M incubated for 48 hrs by sulforhodamine B assay; details: SW-620, 48 h, read-out: Activity
SR [4] = assay: Growth inhibition of human SR cells assessed as cell growth at 10^-6 M incubated for 48 hrs by sulforhodamine B assay; details: read-out: Activity
MDA-MB-231 = assay: Growth inhibition of human MDA-MB-231 cells assessed as cell growth at 10^-5 M incubated for 48 hrs by sulforhodamine B assay; details: MDA-MB-231, 48 h, read-out: Activity
NCI-H460 = assay: Growth inhibition of human NCI-H460 cells assessed as cell growth at 10^-8 M incubated for 48 hrs by sulforhodamine B assay; details: NCI-H460, 48 h, read-out: Activity
NCI-H522 = assay: Growth inhibition of human NCI-H522 cells assessed as cell growth at 10^-4 M incubated for 48 hrs by sulforhodamine B assay; details: NCI-H522, 48 h, read-out: Activity
A498 = assay: Growth inhibition of human A498 cells incubated for 48 hrs by sulforhodamine B assay; details: A498, 48 h
Outline: (§2)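 Five-dose assay: five concentrations from 10-fold or ½-log serial dilutions. Cells are plated at 5,000–40,000 per well according to doubling time, grown 24 h, then exposed 48 h at 37 °C, 5% CO₂. Fixed with cold 50% TCA (final addition) for 60 min at 4 °C and stained with 0.4% SRB in 1% acetic acid. Bound dye is solubilized in 10 mM Tris base and read at 515 nm. GI₅₀ is where [(Ti−Tz)/(C−Tz)]×100 = 50, with a time-zero plate as Tz.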

[5] = Growth inhibition of human Caki1 cells assessed as cell growth at 10^-8 M incubated for 48 hrs by sulforhodamine B assay; details: CAKI-1, 48 h, read-out: Activity; outline: as §1
[6] = Growth inhibition of human RXF393 cells assessed as cell growth at 10^-5 M incubated for 48 hrs by sulforhodamine B assay; details: RXF 393, 48 h, read-out: Activity
[7] = Growth inhibition of human OVCAR4 cells assessed as cell growth at 10^-7 M incubated for 48 hrs by sulforhodamine B assay; details: OVCAR-4, 48 h, read-out: Activity
SR [8] = assay: Growth inhibition of human SR cells assessed as cell growth at 10^-7 M incubated for 48 hrs by sulforhodamine B assay; details: read-out: Activity
[9] = Growth inhibition of human SKOV3 cells assessed as cell growth at 10^-8 M incubated for 48 hrs by sulforhodamine B assay; details: SK-OV-3, 48 h, read-out: Activity
U-251 [10] = assay: Growth inhibition of human U251 cells assessed as cell growth at 10^-5 M incubated for 48 hrs by sulforhodamine B assay; details: U-251, 48 h, read-out: Activity
A549 = assay: Growth inhibition of human A549/ATCC cells assessed as cell growth at 10^-5 M incubated for 48 hrs by sulforhodamine B assay; details: A549, 48 h, read-out: Activity; outline: as §2
[11] = Growth inhibition of human SF268 cells assessed as cell growth at 10 uM incubated for 48 hrs by sulforhodamine B assay; details: SF-268, 48 h, read-out: Activity
ACHN = assay: Growth inhibition of human ACHN cells incubated for 48 hrs by sulforhodamine B assay; outline: as §2
[12] = Growth inhibition of human RXF393 cells incubated for 48 hrs by sulforhodamine B assay; details: RXF 393, 48 h
Outline: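 Cells were plated at 5,000–40,000 per well according to doubling time and preincubated 24 h at 37 °C in 5% CO2; time-zero plates were then TCA-fixed. Five concentrations (10-fold or ½-log dilutions, DMSO stock) were incubated 48 h. Cells were TCA-fixed, stained with 0.4% SRB and read at 515 nm. GI50 was taken where [(Ti−Tz)/(C−Tz)]×100 = 50.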

MDA-MB-435 [13] = assay: Growth inhibition of human MDA-MB-435 cells assessed as cell growth at 10 uM incubated for 48 hrs by sulforhodamine B assay; details: MDA-MB-435, 48 h, read-out: Activity
[14] = Growth inhibition of human OVCAR8 cells assessed as cell growth at 10^-5 M incubated for 48 hrs by sulforhodamine B assay; details: OVCAR-8, 48 h, read-out: Activity
NCI-H322M = assay: Growth inhibition of human NCI-H322M cells assessed as cell growth at 10^-6 M incubated for 48 hrs by sulforhodamine B assay; details: read-out: Activity
MDA-MB-435 [15] = assay: Growth inhibition of human MDA-MB-435 cells assessed as cell growth at 10^-7 M incubated for 48 hrs by sulforhodamine B assay; details: MDA-MB-435, 48 h, read-out: Activity
SK-MEL-2 = assay: Growth inhibition of human SK-MEL-2 cells assessed as cell growth at 10^-6 M incubated for 48 hrs by sulforhodamine B assay; details: SK-MEL-2, 48 h, read-out: Activity
M14 = assay: Growth inhibition of human M14 cells assessed as cell growth at 10^-7 M incubated for 48 hrs by sulforhodamine B assay; details: M14, 48 h, read-out: Activity
[16] = read-out: LC50 (the source's name)
[17] = read-out: pLC50 (the source's name) (converted)

Compound: Fc1ccc(-c2nc(Nc3ccc(-c4nc5ccccc5[nH]4)cc3)nc(N3CCOCC3)n2)cc1
- growth at 0.01 µM (U-251 [1]): 101%
- growth at 10 µM (CCRF-CEM): 7%
- GI50 ([2]; read-out: GI50): 1.92 µM
- LC50 ([2]; read-out: LC50): 9.23 µM
- TGI ([2]; read-out: TGI): 4.21 µM
- GI50 ([2]; read-out: pGI50 (converted)): 1.91 µM
- LC50 ([2]; read-out: pLC50 (converted)): 9.33 µM
- TGI ([2]; read-out: pTGI (converted)): 4.17 µM
- growth at 10 µM [3]: -47%
- growth at 1 µM (SR [4]): 37%
- growth at 10 µM (MDA-MB-231): -35%
- growth at 0.01 µM (NCI-H460): 104%
- growth at 100 µM (NCI-H522): -31%
- GI50 (A498; read-out: GI50): 1.52 µM
- CC50 (A498; [16]): 8.42 µM
- TGI (A498; read-out: TGI): 3.57 µM
- GI50 (A498; read-out: pGI50 (converted)): 1.51 µM
- CC50 (A498; [17]): 8.51 µM
- TGI (A498; read-out: pTGI (converted)): 3.55 µM
- growth at 0.01 µM [5]: 94%
- growth at 10 µM [6]: -37%
- growth at 0.1 µM [7]: 104%
- growth at 0.1 µM (SR [8]): 87%
- growth at 0.01 µM [9]: 99%
- growth at 10 µM (U-251 [10]): 5%
- growth at 10 µM (A549): 3%
- growth at 10 µM [11]: 34.1%
- GI50 (ACHN; read-out: GI50): 2.55 µM
- CC50 (ACHN; [16]): > 100 µM
- TGI (ACHN; read-out: TGI): > 100 µM
- GI50 (ACHN; read-out: pGI50 (converted)): 2.57 µM
- CC50 (ACHN; [17]): > 100 µM
- TGI (ACHN; read-out: pTGI (converted)): > 100 µM
- GI50 ([12]; read-out: GI50): 0.459 µM
- CC50 [12, 16]: > 100 µM
- TGI ([12]; read-out: TGI): 2.51 µM
- GI50 ([12]; read-out: pGI50 (converted)): 0.457 µM
- CC50 [12, 17]: > 100 µM
- TGI ([12]; read-out: pTGI (converted)): 2.51 µM
- growth at 10 µM (MDA-MB-435 [13]): -38%
- growth at 10 µM [14]: 2%
- growth at 1 µM (NCI-H322M): 93%
- growth at 0.1 µM (MDA-MB-435 [15]): 102%
- growth at 1 µM (SK-MEL-2): 99%
- growth at 0.1 µM (M14): 99%

Compound: c1ccc2[nH]c(-c3ccc(Nc4nc(N5CCCCC5)nc(N5CCOCC5)n4)cc3)nc2c1
- growth at 0.01 µM (U-251 [1]): 99%
- growth at 10 µM (CCRF-CEM): 3%
- GI50 ([2]; read-out: GI50): 1.86 µM
- LC50 ([2]; read-out: LC50): 8.27 µM
- TGI ([2]; read-out: TGI): 3.92 µM
- GI50 ([2]; read-out: pGI50 (converted)): 1.86 µM
- LC50 ([2]; read-out: pLC50 (converted)): 8.32 µM
- TGI ([2]; read-out: pTGI (converted)): 3.89 µM
- growth at 10 µM [3]: -29%
- growth at 1 µM (SR [4]): 44%
- growth at 10 µM (MDA-MB-231): -13%
- growth at 0.01 µM (NCI-H460): 101%
- growth at 100 µM (NCI-H522): -29%
- GI50 (A498; read-out: GI50): 1.77 µM
- CC50 (A498; [16]): 9.89 µM
- TGI (A498; read-out: TGI): 4.18 µM
- GI50 (A498; read-out: pGI50 (converted)): 1.78 µM
- CC50 (A498; [17]): 10 µM
- TGI (A498; read-out: pTGI (converted)): 4.17 µM
- growth at 0.01 µM [5]: 90%
- growth at 10 µM [6]: -43%
- growth at 0.1 µM [7]: 97%
- growth at 0.1 µM (SR [8]): 88%
- growth at 0.01 µM [9]: 97%
- growth at 10 µM (A549): 2%
- growth at 10 µM [11]: 33.8%
- GI50 (ACHN; read-out: GI50): 3.14 µM
- CC50 (ACHN; [16]): > 100 µM
- TGI (ACHN; read-out: TGI): > 100 µM
- GI50 (ACHN; read-out: pGI50 (converted)): 3.16 µM
- CC50 (ACHN; [17]): > 100 µM
- TGI (ACHN; read-out: pTGI (converted)): > 100 µM
- GI50 ([12]; read-out: GI50): 0.808 µM
- CC50 [12, 16]: > 100 µM
- TGI ([12]; read-out: TGI): 3.28 µM
- GI50 ([12]; read-out: pGI50 (converted)): 0.813 µM
- CC50 [12, 17]: > 100 µM
- TGI ([12]; read-out: pTGI (converted)): 3.31 µM
- growth at 10 µM (MDA-MB-435 [13]): -27.3%
- growth at 10 µM [14]: 9%
- growth at 1 µM (NCI-H322M): 93%
- growth at 0.1 µM (MDA-MB-435 [15]): 95%
- growth at 1 µM (SK-MEL-2): 101%
- growth at 0.1 µM (M14): 95%
